NTR1 ag – agonists of human NTR1, primary screen, imaging, U2OS cells, beta-arrestin-GFP, high content. Neurotensin receptor type 1 (Homo sapiens), P30989. NTR1-U2OS beta-arrestin-GFP spot imaging, agonist mode. activation, % at 20 µM. hit rate 0.17% among 330,000. AID 493036, 2011;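 active = activation at or above 40% of the spot to cytoplasm intensity ratio, with at least 20 cells analyzed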
Target sequence (P30989 whole entry, looked up): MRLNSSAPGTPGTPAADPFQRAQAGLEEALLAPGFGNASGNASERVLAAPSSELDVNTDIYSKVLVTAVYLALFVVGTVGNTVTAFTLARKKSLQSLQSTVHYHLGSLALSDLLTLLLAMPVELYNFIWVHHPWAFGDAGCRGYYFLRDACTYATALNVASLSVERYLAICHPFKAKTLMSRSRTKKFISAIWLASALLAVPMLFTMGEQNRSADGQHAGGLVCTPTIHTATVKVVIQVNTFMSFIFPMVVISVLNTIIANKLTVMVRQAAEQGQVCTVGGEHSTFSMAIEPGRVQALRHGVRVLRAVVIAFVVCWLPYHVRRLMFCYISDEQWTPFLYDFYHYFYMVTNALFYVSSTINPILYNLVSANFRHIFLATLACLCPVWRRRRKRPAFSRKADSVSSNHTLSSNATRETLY
Arrestin-AP2 inh – inhibitors of beta-arrestin/AP2 binding, primary screen, biochemical, GPCR trafficking, flow cytometry | FITC-arrestin peptide / GST-AP2 beads; AP2 beta2 appendage carries R879A mutation | inhibition, % at 10 µM | AID 504490, 2011 | hit rate 0.31% among 340,000 | beta-arrestin 1 C-terminal peptide binding to AP2 beta2-adaptin appendage (human);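 active = inhibition above a set limit, near 3 SD of compounds lacking own fluorescence, cut at about 54% in these data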
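System: GST-AP2 R879A glutathione beads; medium: PBS, Tween 20 0.05%, BSA 0.1%; reagent: fluorescein-tagged arrestin peptide at 50 nM final; schedule: pre-incubation 12 min, peptide binding 1 h, room temperature; detection: flow cytometry, FL1 (488/535 nm); read-out: inhibition as reduced fluorescein signal on beads, percent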
PLC-beta3 inh – human PLC-beta3 inhibitors, primary screen, biochemical, fluorescence. hit rate 0.18% among 370,000. 1-phosphatidylinositol 4,5-bisphosphate phosphodiesterase beta-3 (Homo sapiens), Q01970. Purified PLC-beta3, fluorogenic substrate. inhibition, % at 12.2 µM. AID 720704, 2013; in the data active = inhibition above about 11%
PLCg1 inh – PLC-gamma1 enzyme inhibitors, primary screen, biochemical, fluorescence, purified enzyme | 1-phosphatidylinositol 4,5-bisphosphate phosphodiesterase gamma-1 (Homo sapiens), P19174 | fluorogenic substrate | inhibition, % at 12.2 µM | hit rate 0.84% among 370,000; in the data active = inhibition above about 9.5%
Arr-AP2 CP1 – inhibitors of arrestin peptide binding to AP2, confirmation, biochemical, cherry pick 1, flow cytometry beads. shares compounds with Arrestin-AP2 inh. GST-AP2 beads, FITC arrestin peptide binding; GST-fused beta2-adaptin appendage, R879A mutant. inhibition, % at 10 µM. hit rate 2% among 1,300;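 active = inhibition above a set limit, roughly 3 SD of non-fluorescent compound noise, cut at about 38% in these data; inactive = inhibition at or below that limit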;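 also: loss of bead fluorescence from 50 nM FITC arrestin peptide bound to appendage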
GST GSH counter – GST-fluorescein capture on glutathione beads, confirmation, artefact control for arrestin-AP2 inhibitor project, biochemical, cherry pick 1, flow cytometry. shares compounds with Arrestin-AP2 inh. GST-fluorescein binding to GSH beads, fluorescence, counter-screen. inhibition, % at 10 µM. hit rate 2% among 1,300. AID 588338, 2011;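 active = inhibition above 50%, about 3 SD of the inhibition seen with non-fluorescent compounds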;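 also: fluorescein maleimide labelled GST captured on 4 micron glutathione beads; higher means more loss of bead fluorescence from quenching or blocked binding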
Numbers stand for hits; - = inactive; . = no result given. Compounds with a hit are over-represented: about 1.3% of the library has one in this group of screens.

SMILES	NTR1 ag	Arrestin-AP2 inh	PLC-beta3 inh	PLCg1 inh	Arr-AP2 CP1	GST GSH counter
COc1cc(/C=C2/C(=O)N=C(N)N2C)cc(OC)c1OC	-	84.1	.	.	-	-
COc1ccccc1C(O)P(=O)(OC1CCCCC1)OC1CCCCC1 (stereo not drawn)	-	55	-	-	-	-
CCOC(=O)c1c(C)n(C)c2ccc(OCC(O)CN3CCCCCC3)cc12 (stereo not drawn)	-	-	-	-	.	.
O=C(CN1C(=O)COc2ccccc21)NCCN1CCCC1	-	-	-	-	.	.
CCCCn1cnc2c(sc3nc4c(cc32)CSC(C)(C)C4)c1=O	-	-	-	-	.	.
C[C@H]1[C@@H](OC(=O)NCc2ccco2)CC[C@@]23CCCN2C(=O)CCC[C@@H]13	.	.	-	-	.	.
CC(C)NC(=O)CSc1nc2ccccc2n1CC(=O)N1CCc2ccccc21	-	-	.	.	.	.
O=C1c2ccccc2C(=O)N1c1cccc2cccnc12	-	58	-	-	-	-
CCCN(CC(=O)Nc1cccc(S(N)(=O)=O)c1)CC(=O)Nc1ccc(F)c(F)c1F	-	-	-	-	.	.
CCCC(=O)N1CCC[C@]2(CC[C@H](CCC(=O)OCC)O2)C1	.	.	-	-	.	.
O=S1(=O)c2ccc(Br)cc2OC[C@H](Cc2ccccc2)N1Cc1cn(CCC2OCCCO2)nn1	.	.	-	-	.	.
CC1=NN(c2ccccc2)C(=O)/C1=C/C=C/c1ccccc1	-	-	-	-	.	.
O=C1CCCC/C1=N\Nc1ccc(OCc2ccccc2)cc1	-	98	-	-	-	-
Cc1cc(C)cc(NC(=O)CSc2nc3nc(C)cc(C)n3n2)c1	-	68	-	-	-	-
COc1cccc(CNC(=O)c2ccncc2)c1	-	68	-	-	-	-
CC(C)CNC(=O)OCc1cn(Cc2ccccc2)nn1	.	.	-	-	.	.
CCOC(=O)CC[C@@]1(C(=O)OCC)C[C@@H](CC(=O)NCCCOC)C(=O)N2CCCC=C21	.	.	-	-	.	.
CN(Cc1ccc(Cl)cc1)C(=O)c1cc(S(=O)(=O)N2CCOCC2)ccc1N1CCCC1	-	-	-	-	-	-
COc1ccc(CNC(=O)[C@@H](Cc2ccccc2)NC(=O)[C@H]2O[C@@H](n3ccc(=O)[nH]c3=O)[C@H](O)[C@@H]2O)cc1	.	.	-	-	.	.
CCN1C(c2ccccc2)=C(c2ccccc2)S/C1=C\C=C1/SC(=S)N(C)C1=O	-	75	-	-	-	-
O=C(NCc1ccccc1Cl)c1cnccc1C(F)(F)F	-	54.6	-	-	-	-
CCC(=O)Nc1ccc(C(=O)c2ccccc2)cc1	-	84	-	-	-	-
O=C1CC(NS(=O)(=O)c2ccc([N+](=O)[O-])cc2)CN1c1ccc2c(c1)OCCO2 (stereo not drawn)	-	-	-	-	.	.
O=C1Nc2cc(C(=O)NCCCN3CCOCC3)ccc2S/C1=C/c1ccccc1F	-	-	-	-	.	.
CN1/C(=C/C(=O)c2ccc(Cl)cc2)Sc2cc3c(cc21)OCO3	-	103	-	-	-	-
CCCCOC(=O)CCCN1C(=O)/C(=C2\SC(=S)N(CCCC(=O)OCCCC)C2=O)SC1=S	-	67	-	-	-	-
CN(Cc1ccccc1F)C(=O)C1CCCN(c2ncccn2)C1 (stereo not drawn)	.	.	-	-	.	.
O=C(/C=N/O)Nc1cccnc1	-	-	-	-	.	.
COc1ccc2c(c1)S/C(=C\C(=O)c1ccncc1)N2C	-	91	-	-	-	-

Assay outcomes: PubChem BioAssay, several laboratories
